Results taken from ChEMBL document CHEMBL4715825, “Synthesis and biological evaluations of marine oxohexadecenoic acids: PPARα/γ dual agonism and anti-diabetic target gene effects” (Eur J Med Chem, 2018).
Activity calls are given as the source filed them. The calls are words filed in the database; no cut-off is given here.

Assays:
[1] = target: T1, Peroxisome proliferator-activated receptor gamma (Homo sapiens) (UniProt P37231); assay: Agonist activity at human PPARgamma in 8 day differentiated human SGBS cells assessed as decrease in CXCL1 gene expression at 25 uM incubated for 24 hrs by SYBR-green based qPCR analysis; format: cell-based; details: filed as agonist
T1 sequence (whole entry): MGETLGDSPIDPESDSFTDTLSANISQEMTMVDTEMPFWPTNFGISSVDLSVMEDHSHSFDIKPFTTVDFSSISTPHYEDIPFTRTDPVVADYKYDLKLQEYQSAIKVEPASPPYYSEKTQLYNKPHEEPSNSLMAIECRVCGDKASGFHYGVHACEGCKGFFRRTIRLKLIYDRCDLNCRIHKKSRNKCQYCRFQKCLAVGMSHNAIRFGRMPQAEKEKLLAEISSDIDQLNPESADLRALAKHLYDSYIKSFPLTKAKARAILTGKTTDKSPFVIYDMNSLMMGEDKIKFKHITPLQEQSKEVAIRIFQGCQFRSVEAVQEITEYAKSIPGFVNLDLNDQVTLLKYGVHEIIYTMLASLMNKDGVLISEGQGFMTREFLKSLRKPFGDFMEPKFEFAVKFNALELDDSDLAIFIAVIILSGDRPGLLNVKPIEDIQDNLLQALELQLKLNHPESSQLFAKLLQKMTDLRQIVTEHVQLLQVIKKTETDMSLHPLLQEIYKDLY

[2] = target: T2, Retinoic acid receptor RXR-alpha (Homo sapiens) (UniProt P19793); assay: Agonist activity at recombinant human RXRalpha LBD (202 to 462 residues) expressed in African green monkey COS-1 cells at 25 to 50 uM incubated for 18 hrs by luciferase reporter gene assay; format: cell-based; details: dose 25-50 µM
T2 sequence (whole entry): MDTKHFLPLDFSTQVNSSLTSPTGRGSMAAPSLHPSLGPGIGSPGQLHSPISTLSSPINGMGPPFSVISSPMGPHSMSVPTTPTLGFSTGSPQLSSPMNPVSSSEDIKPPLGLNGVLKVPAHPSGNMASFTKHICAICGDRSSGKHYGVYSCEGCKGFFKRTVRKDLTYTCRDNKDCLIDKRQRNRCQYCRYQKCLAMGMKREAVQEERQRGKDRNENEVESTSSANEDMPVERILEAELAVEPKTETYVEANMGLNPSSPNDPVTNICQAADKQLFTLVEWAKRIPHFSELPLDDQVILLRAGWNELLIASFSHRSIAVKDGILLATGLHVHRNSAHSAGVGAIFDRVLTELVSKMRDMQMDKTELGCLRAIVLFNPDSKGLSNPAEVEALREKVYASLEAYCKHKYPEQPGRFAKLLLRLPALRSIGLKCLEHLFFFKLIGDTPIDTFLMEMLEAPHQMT
Procedure, shortened: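 Transient Gal4 one-hybrid assay in COS-1 cells (7×10^4 per well), transfected 24 h after seeding. Plasmids were Gal4-DBD fused to the human nuclear receptor LBD, a 5×UAS-SV40 luciferase reporter and pRL-CMV Renilla control. Ligand in DMSO (final 0.1%) was added 5 h post-transfection. Dual-luciferase activity was read after 18 h, expressed as RLU, from three biological replicates in quadruplicate.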

[3] = target: T3, Peroxisome proliferator-activated receptor alpha (Homo sapiens) (UniProt Q07869); assay: Agonist activity at human PPARalpha in 8 day differentiated human SGBS cells assessed as increase in FABP4 gene expression at 25 uM incubated for 24 hrs by SYBR-green based qPCR analysis; format: cell-based
T3 sequence (whole entry): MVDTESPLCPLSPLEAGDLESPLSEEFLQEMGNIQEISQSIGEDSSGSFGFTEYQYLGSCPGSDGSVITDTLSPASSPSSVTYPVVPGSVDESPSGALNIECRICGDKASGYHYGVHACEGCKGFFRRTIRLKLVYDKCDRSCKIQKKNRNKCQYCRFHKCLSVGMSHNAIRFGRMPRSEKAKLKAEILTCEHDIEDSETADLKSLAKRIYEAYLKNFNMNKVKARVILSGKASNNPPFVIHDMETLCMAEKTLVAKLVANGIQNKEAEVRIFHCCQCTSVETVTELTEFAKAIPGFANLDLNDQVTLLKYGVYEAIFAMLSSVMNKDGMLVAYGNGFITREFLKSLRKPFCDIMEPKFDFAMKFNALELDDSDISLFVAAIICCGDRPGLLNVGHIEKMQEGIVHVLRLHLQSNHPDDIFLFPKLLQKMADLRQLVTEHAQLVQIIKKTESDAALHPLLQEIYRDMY
Procedure, shortened: (§1)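 SGBS preadipocytes were seeded at passage P6-P8 and grown to confluence. They were differentiated for 4 days in Quickdiff (3FC plus dexamethasone, IBMX and rosiglitazone), then kept in 3FC with medium renewed every fourth day. On day 8, cells were stimulated for 24 h in 3FC with compound:BSA or rosiglitazone. SYBR-green qPCR used gene-specific primers. Data are mean ± SEM of three biological replicates in duplicate.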

[4] = target: T3, Peroxisome proliferator-activated receptor alpha (Homo sapiens); assay: Agonist activity at human PPARalpha in 8 day differentiated human SGBS cells assessed as increase in ADIPOQ gene expression at 25 uM incubated for 24 hrs by SYBR-green based qPCR analysis; format: cell-based; procedure, shortened: as §1
[5] = system: SGBS; assay: Induction of adipogenesis in 8 day differentiated human SGBS cells assessed as increase in adipocyte-like multilocular morphology cells at 25 uM measured upto 12 days by oil-O-red staining based inverted microscopic analysis; format: functional, cell-based; details: time day <=12
Procedure, shortened: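 SGBS cells were differentiated in Quickdiff for 4 days, supplemented with 25 µM oxo-fatty acid or 2 µM rosiglitazone, then in 3FC to day 8. Controls were DMSO (0.025%) or BSA (4.2 µM). Cells were fixed in 4% paraformaldehyde for 15 min and stained 15 min with Oil Red O for neutral lipids. They were imaged by inverted microscope at 10× and 40×. Three biological replicates were run in duplicate.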

[6] = target: T1, Peroxisome proliferator-activated receptor gamma (Homo sapiens); assay: Agonist activity at human PPARgamma in 8 day differentiated human SGBS cells assessed as decrease in CXCL5 gene expression at 25 uM incubated for 24 hrs by SYBR-green based qPCR analysis; format: cell-based; details: filed as agonist
[7] = system: SGBS; assay: Induction of adipogenesis in 8 day differentiated human SGBS cells assessed as increase in CEBPB mRNA expression at 25 uM measured upto 12 days by qRT-PCR analysis; format: functional, cell-based; details: time day <=12
Procedure, shortened: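 SGBS cells were grown to confluence (day 0). Quickdiff medium was supplemented with compound or rosiglitazone for 4 days, followed by 3FC medium. DMSO or DMSO:BSA served as control. RNA was harvested on days 0, 4, 8 and 12, and expression was measured by SYBR-green qPCR. Data are mean ± SEM of at least three biological replicates in duplicate.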

[8] = target: T1, Peroxisome proliferator-activated receptor gamma (Homo sapiens); assay: Agonist activity at human PPARgamma in 8 day differentiated human SGBS cells assessed as increase in SLC2A4 gene expression at 25 uM incubated for 24 hrs by SYBR-green based qPCR analysis; format: cell-based; details: filed as agonist
[9] = system: SGBS; assay: Effect on diabetic complication pathway in 8 day differentiated human SGBS cells assessed as downregulation of extracellular matrix-recptor interaction genes at 25 uM incubated for 8 days by Illumina sequencing method; format: functional, cell-based
Procedure, shortened: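 SGBS cells were differentiated 4 days in Quickdiff supplemented with compound:BSA or rosiglitazone, then 4 days in 3FC. Total RNA was extracted, and strand-specific TruSeq libraries were sequenced on NextSeq 500 (2×75 bp paired-end). Reads were aligned to hg19 with Tophat/Bowtie and counted as RPKM by Cufflinks. Values are log2 fold over day 0 cells, grouped into KEGG gene sets (n = 2-4).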

Row | SMILES | Activity [1] | Activity [2] | Activity [3] | Activity [4] | Activity [5] | Activity [6] | Activity [7] | Activity [8] | Activity [9]
1 | CCCCC/C=C/C(=O)CCCCCCCC(=O)O | Active | inactive | inactive | inactive | Active | Active | Active | Active | Active
2 | CCCCCCCC(=O)/C=C/CCCCCC(=O)O | Active | inactive | inactive | inactive | Active | Active | Active | Active | Active
